Data from ChEMBL document CHEMBL1147379, “Antineoplastic agents, 256. Cell growth inhibitory isocarbostyrils from Hymenocallis” (1993).

Legend:
Assay type in all cases: functional
CCRF-CEM = experiment: Growth inhibition of human CCRF-CEM cells
Outline: (§1)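 NCI 60-human-tumour-cell-line primary in vitro screen. Each compound was tested eight separate times across three concentration ranges with upper limits of 10⁻⁴, 10⁻⁵ and 10⁻⁶ M. Each range used five 10-fold dilutions. GI₅₀, TGI and LC₅₀ were calculated from the concentration-response curves for each cell line, and averaged mean-graph values were constructed from them.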

HL-60 = experiment: Growth inhibition of human HL-60(TB) cells; outline: as §1
K562 = experiment: Growth inhibition of human K562 cells; outline: as §1
MOLT-4 = experiment: Growth inhibition of human MOLT4 cells; outline: as §1
RPMI-8226 = experiment: Growth inhibition of human RPMI8226 cells; outline: as §1
SR = experiment: Growth inhibition of human SR cells
Outline: (§2)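 NCI 60-human-tumour-line in vitro primary screen. Each compound tested eight separate times over three concentration ranges (upper limits 10⁻⁴, 10⁻⁵ and 10⁻⁶ M), each range as five 10-fold dilutions. GI₅₀ (also TGI and LC₅₀) derived from the concentration-response curves, reported as averaged values per cell line (negative log₁₀).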

A549 = experiment: Growth inhibition of human A549 cells; outline: as §1
EKVX = experiment: Growth inhibition of human EKVX cells; outline: as §1
HOP-18 = experiment: Growth inhibition of human HOP18 cells; outline: as §1
HOP-62 = experiment: Growth inhibition of human HOP62 cells; outline: as §1
HOP-92 = experiment: Growth inhibition of human HOP92 cells; outline: as §1
NCI-H226 = experiment: Growth inhibition of human NCI-H226 cells; outline: as §1
NCI-H23 = experiment: Growth inhibition of human NCI-H23 cells; outline: as §1
NCI-H322M = experiment: Growth inhibition of human NCI-H322M cells; outline: as §1
NCI-H460 = experiment: Growth inhibition of human NCI-H460 cells; outline: as §1
NCI-H522 = experiment: Growth inhibition of human NCI-H522 cells; outline: as §1
[1] = Growth inhibition of human LXFL529 cells; outline: as §1
DMS-114 = experiment: Growth inhibition of human DMS114 cells; outline: as §1
DMS-273 = experiment: Growth inhibition of human DMS273 cells; outline: as §1
COLO 205 = experiment: Growth inhibition of human COLO205 cells; outline: as §1
DLD-1 = experiment: Growth inhibition of human DLD1 cells; outline: as §1
HCC 2998 = experiment: Growth inhibition of human HCC2998 cells; outline: as §1
HCT-116 = experiment: Growth inhibition of human HCT116 cells; outline: as §1
HCT-15 = experiment: Growth inhibition of human HCT15 cells; outline: as §1
HT-29 = experiment: Growth inhibition of human HT-29 cells; outline: as §1
KM12 = experiment: Growth inhibition of human KM12 cells; outline: as §1
KM-20L2 = experiment: Growth inhibition of human KM20L2 cells; outline: as §1
SW-620 = experiment: Growth inhibition of human SW620 cells; outline: as §2
SF-268 = experiment: Growth inhibition of human SF268 cells; outline: as §1
SF-295 = experiment: Growth inhibition of human SF295 cells; outline: as §1
[2] = read-out: pLC50 (the source's name) (converted)

O=C1N[C@H]2[C@H](O)[C@H](O)[C@@H](O)C[C@@H]2c2cc3c(cc21)OCO3
GI50 (CCRF-CEM): 34.7 nM | CC50 (CCRF-CEM; [2]): > 100000 nM | TGI (CCRF-CEM; read-out: pTGI (converted)): 525 nM | GI50 (HL-60): 32.4 nM | CC50 (HL-60; [2]): 30200 nM | TGI (HL-60; read-out: pTGI (converted)): 191 nM | GI50 (K562): 46.8 nM | CC50 (K562; [2]): > 100000 nM | TGI (K562; read-out: pTGI (converted)): 1100 nM | GI50 (MOLT-4): 44.7 nM | CC50 (MOLT-4; [2]): > 100000 nM | TGI (MOLT-4; read-out: pTGI (converted)): 1910 nM | GI50 (RPMI-8226): 95.5 nM | CC50 (RPMI-8226; [2]): > 100000 nM | TGI (RPMI-8226; read-out: pTGI (converted)): 776 nM | GI50 (SR): 52.5 nM | CC50 (SR; [2]): 56200 nM | TGI (SR; read-out: pTGI (converted)): 3240 nM | GI50 (A549): 100 nM | CC50 (A549; [2]): > 100000 nM | TGI (A549; read-out: pTGI (converted)): 1290 nM | GI50 (EKVX): 331 nM | CC50 (EKVX; [2]): 81300 nM | TGI (EKVX; read-out: pTGI (converted)): 3720 nM | GI50 (HOP-18): 158 nM | CC50 (HOP-18; [2]): 79400 nM | TGI (HOP-18; read-out: pTGI (converted)): 1700 nM | GI50 (HOP-62): 64.6 nM | CC50 (HOP-62; [2]): 10000 nM | TGI (HOP-62; read-out: pTGI (converted)): 501 nM | GI50 (HOP-92): 75.9 nM | CC50 (HOP-92; [2]): > 100000 nM | TGI (HOP-92; read-out: pTGI (converted)): 741 nM | GI50 (NCI-H226): 151 nM | CC50 (NCI-H226; [2]): 8710 nM | TGI (NCI-H226; read-out: pTGI (converted)): 759 nM | GI50 (NCI-H23): 53.7 nM | CC50 (NCI-H23; [2]): 6460 nM | TGI (NCI-H23; read-out: pTGI (converted)): 363 nM | GI50 (NCI-H322M): 70.8 nM | CC50 (NCI-H322M; [2]): 57500 nM | TGI (NCI-H322M; read-out: pTGI (converted)): 708 nM | GI50 (NCI-H460): 38.9 nM | CC50 (NCI-H460; [2]): 52500 nM | TGI (NCI-H460; read-out: pTGI (converted)): 813 nM | GI50 (NCI-H522): 37.1 nM | CC50 (NCI-H522; [2]): 3800 nM | TGI (NCI-H522; read-out: pTGI (converted)): 240 nM | GI50 ([1]; LXFL 529): 46.8 nM | CC50 ([1]; LXFL 529, read-out: pLC50 (the source's name) (converted)): 26900 nM | TGI ([1]; LXFL 529, read-out: pTGI (converted)): 708 nM | GI50 (DMS-114): 50.1 nM | CC50 (DMS-114; [2]): 14100 nM | TGI (DMS-114; read-out: pTGI (converted)): 513 nM | GI50 (DMS-273): 61.7 nM | CC50 (DMS-273; [2]): 12000 nM | TGI (DMS-273; read-out: pTGI (converted)): 603 nM | GI50 (COLO 205): 53.7 nM | CC50 (COLO 205; [2]): 457 nM | TGI (COLO 205; read-out: pTGI (converted)): 200 nM | GI50 (DLD-1): 43.6 nM | CC50 (DLD-1; [2]): > 100000 nM | TGI (DLD-1; read-out: pTGI (converted)): 832 nM | GI50 (HCC 2998): 77.6 nM | CC50 (HCC 2998; [2]): 15800 nM | TGI (HCC 2998; read-out: pTGI (converted)): 813 nM | GI50 (HCT-116): 33.1 nM | CC50 (HCT-116; [2]): 24000 nM | TGI (HCT-116; read-out: pTGI (converted)): 398 nM | GI50 (HCT-15): 85.1 nM | CC50 (HCT-15; [2]): 85100 nM | TGI (HCT-15; read-out: pTGI (converted)): 1200 nM | GI50 (HT-29): 61.7 nM | CC50 (HT-29; [2]): > 100000 nM | TGI (HT-29; read-out: pTGI (converted)): 813 nM | GI50 (KM12): 46.8 nM | CC50 (KM12; [2]): 24000 nM | TGI (KM12; read-out: pTGI (converted)): 912 nM | GI50 (KM-20L2): 51.3 nM | CC50 (KM-20L2; [2]): 66100 nM | TGI (KM-20L2; read-out: pTGI (converted)): 912 nM | GI50 (SW-620): 64.6 nM | CC50 (SW-620; [2]): > 100000 nM | TGI (SW-620; read-out: pTGI (converted)): 2400 nM | GI50 (SF-268): 70.8 nM | CC50 (SF-268; [2]): 63100 nM | TGI (SF-268; read-out: pTGI (converted)): 1510 nM | GI50 (SF-295): 141 nM | CC50 (SF-295; [2]): 41700 nM
